Measured values published in ChEMBL document CHEMBL1123795, “Inhibitors of dopamine beta-hydroxylase. 3. Some 1-(pyridylmethyl)imidazole-2-thiones” (J Med Chem, 1987).
pIC50: −log10 of the molar value.

How the values were obtained:
Rattus norvegicus [1] = assay: Percent increase in DA/NE ratio was determined from assay of DA and NE in the mesenteric artery of spontaneously hypertensive rat after two doses for 50 mg/kg peroral administration; type: functional; settings: route oral
How it was run: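 SHR received two 50 mg/kg doses 18 h apart as suspensions in a 5% PEG 400, 1% methocel vehicle. DA and NE were then assayed in mesenteric artery. The percent change in DA/NE ratio (±SEM) was expressed relative to vehicle-dosed controls.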

Rattus norvegicus [2] = assay: Antihypertensive activity was determined by decrease in blood pressure response in spontaneously hypertensive rat was determined after intraperitoneal administration at a dose of 50 mg/kg; type: functional
How it was run: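 SHR received a single 50 mg/kg ip dose given as a solution in 20% DMF. Blood pressure was read 2 h after dosing, and the reduction (±SEM) was expressed relative to vehicle-dosed control animals.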

[3] = target: T1, Dopamine beta-hydroxylase (Rattus norvegicus, UniProt Q05754); assay: Inhibition of Dopamine beta hydroxylase in spontaneously hypertensive rats; Value ranges from 89-121
T1 sequence (Q05754 whole entry): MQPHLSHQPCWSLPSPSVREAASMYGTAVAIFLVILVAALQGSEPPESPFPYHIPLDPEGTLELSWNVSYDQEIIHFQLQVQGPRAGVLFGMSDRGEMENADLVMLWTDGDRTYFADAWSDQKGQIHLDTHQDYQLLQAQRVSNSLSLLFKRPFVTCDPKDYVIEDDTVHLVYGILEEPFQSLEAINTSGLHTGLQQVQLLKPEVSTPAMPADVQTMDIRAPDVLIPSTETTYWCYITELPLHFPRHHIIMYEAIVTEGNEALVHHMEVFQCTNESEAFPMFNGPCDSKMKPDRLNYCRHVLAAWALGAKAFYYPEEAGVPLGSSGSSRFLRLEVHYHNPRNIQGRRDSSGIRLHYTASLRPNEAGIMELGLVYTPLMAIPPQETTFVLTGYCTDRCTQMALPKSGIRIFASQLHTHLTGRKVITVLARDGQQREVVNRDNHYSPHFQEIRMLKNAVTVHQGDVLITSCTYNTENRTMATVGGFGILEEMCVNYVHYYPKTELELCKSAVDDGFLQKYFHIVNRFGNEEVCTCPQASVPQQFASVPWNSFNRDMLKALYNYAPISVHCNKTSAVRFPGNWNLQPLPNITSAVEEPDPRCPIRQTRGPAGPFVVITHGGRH

[4] = target: T2, Dopamine beta-hydroxylase (Rattus norvegicus) (UniProt Q05754); assay: Inhibition of Dopamine beta hydroxylase in spontaneously hypertensive rats at a concentration of 10e-4
T2 sequence (whole entry): T1 sequence (Q05754 whole entry)
How it was run: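 The DBH assay was run in vitro, with percent inhibition of product formation versus control measured at 10⁻⁴ M compound.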

[5] = target: T1, Dopamine beta-hydroxylase; assay: Inhibition of Dopamine beta hydroxylase in spontaneously hypertensive rats; Value ranges from 21-35
[6] = target: T1, Dopamine beta-hydroxylase; assay: Inhibition of Dopamine beta hydroxylase in spontaneously hypertensive rats; Value ranges from 0.4-1.1
[7] = target: T1, Dopamine beta-hydroxylase; assay: Inhibition of Dopamine beta hydroxylase in spontaneously hypertensive rats; Value range from 8.9-13
[8] = target: T1, Dopamine beta-hydroxylase; assay: Inhibition of Dopamine beta hydroxylase in spontaneously hypertensive rats; Value ranges from 1.3-4.6
[9] = target: T1, Dopamine beta-hydroxylase; assay: Inhibition of Dopamine beta hydroxylase in spontaneously hypertensive rats; Value ranges from 76-220
[10] = target: T1, Dopamine beta-hydroxylase

| Structure (SMILES) | Increase (Rattus norvegicus [1]) [%] | Decrease in blood pressure (Rattus norvegicus [2]) [mmHg] | inhibition [4] [%] | also measured |
| --- | --- | --- | --- | --- |
| Sc1nccn1Cc1cccnc1 | 52 | 34 | – | pIC50 [3]: 3.98 |
| COc1ccc(Cn2ccnc2S)cn1 | – | – | 17 | – |
| Oc1ccc(Cn2ccnc2S)nc1 | – | 22 | – | pIC50 [5]: 4.57 |
| CCCCc1ccc(C(=O)O)nc1 [FUSARIC ACID] | 80 | 54 | – | pIC50 [6]: 6.15 |
| Oc1ccc(Cn2ccnc2S)cn1 | – | – | 7 | – |
| S=c1[nH]ccn1Cc1ccccc1 | – | – | – | pIC50 [7]: 4.96 |
| Sc1nccn1Cc1ccncc1 | 49 | 38 | 17 | – |
| Oc1ccc(Cn2cc[nH]c2=S)cc1 | 95 | 22 | – | pIC50 [8]: 5.59 |
| Sc1nccn1Cc1ccccn1 | 141 | 35 | – | pIC50 [9]: 3.88 |
| Fc1cc(F)cc(Cn2cc[nH]c2=S)c1 | 407 | 50 | – | pIC50 [10]: 5.92 |
